Experiments:
[1] = Drug metabolism in human hepatocytes assessed as 3'-hydroxy repaglinide formation by LC-MS/MS method; assay type: ADME, cell-based, Hepatocyte
Liver microsome [2] = experiment: Drug metabolism in human liver microsomes assessed as 3'-hydroxy repaglinide formation by LC-MS/MS method; assay type: ADME
[3] = Unbound intrinsic clearance in human hepatic S9 fraction assessed as 3'-hydroxy repaglinide formation measured per mg of protein at 0.5 to 150 uM by LC-MS/MS method; assay type: ADME, tissue-based, Liver; conditions: s9, 150 µM
Hepatocyte [4] = experiment: Drug metabolism in human hepatocytes assessed as glucuronide formation measured per 10^6 cells at 0.5 to 150 uM by LC-MS/MS method; assay type: ADME, cell-based
Hepatocyte [5] = experiment: Drug metabolism in human hepatocytes assessed as 2-despiperidyl-2-amino repaglinide formation measured per 10^6 cells at 0.5 to 150 uM by LC-MS/MS method; assay type: ADME, cell-based
Liver microsome [6] = experiment: Drug metabolism in human liver microsomes assessed as 2-despiperidyl-2-amino repaglinide formation measured per mg of protein at 0.5 to 150 uM by LC-MS/MS method; assay type: ADME
[7] = Drug metabolism in human hepatic S9 fraction assessed as 2-despiperidyl-2-amino repaglinide formation measured per mg of protein at 0.5 to 150 uM by LC-MS/MS method; assay type: ADME, Liver; conditions: s9, 150 µM
Cytochrome P450 2C8 [8] = target: T1, Cytochrome P450 2C8 (Homo sapiens, UniProt P10632); experiment: Fraction metabolism via CYP2C8 in human hepatocytes; assay type: ADME, cell-based, Hepatocyte
T1 sequence (P10632 whole entry): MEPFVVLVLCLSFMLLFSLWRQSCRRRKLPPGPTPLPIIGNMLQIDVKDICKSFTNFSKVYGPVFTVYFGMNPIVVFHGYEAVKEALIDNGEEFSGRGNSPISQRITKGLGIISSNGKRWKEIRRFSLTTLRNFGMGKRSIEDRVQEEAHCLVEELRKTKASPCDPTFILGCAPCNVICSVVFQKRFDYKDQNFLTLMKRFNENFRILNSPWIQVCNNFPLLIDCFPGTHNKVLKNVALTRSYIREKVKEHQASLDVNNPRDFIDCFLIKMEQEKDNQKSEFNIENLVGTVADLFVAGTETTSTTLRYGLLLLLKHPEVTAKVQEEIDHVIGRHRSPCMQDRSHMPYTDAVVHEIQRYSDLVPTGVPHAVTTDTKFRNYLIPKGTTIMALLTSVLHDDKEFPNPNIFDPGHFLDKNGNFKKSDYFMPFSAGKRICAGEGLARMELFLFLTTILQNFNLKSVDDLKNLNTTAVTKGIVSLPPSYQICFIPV

Cytochrome P450 3A4 = Cytochrome P450 3A4 (Homo sapiens, UniProt P08684); experiment: Fraction metabolism via CYP3A4 in human hepatocytes; assay type: ADME, cell-based, Hepatocyte
[9] = Fraction metabolism via UGT in human hepatocytes; assay type: ADME, cell-based, Hepatocyte
Homo sapiens [10] = organism: Homo sapiens; experiment: Drug metabolism in human patient assessed as fold change in metabolite M2/M4 AUC ratio at 0.25 mg co-treated with gemfibrozil on various time intervals relative to gemfibrozil non-treated patient; assay type: ADME, organism-based; conditions: in vivo
Homo sapiens [11] = organism: Homo sapiens; experiment: Ratio of AUC in human patient at 0.25 mg to AUC in human patient at 0.25 mg co-treated with itraconazole; assay type: ADME, organism-based; conditions: in vivo
Homo sapiens [12] = organism: Homo sapiens; experiment: Ratio of AUC in human patient at 0.25 mg to AUC in human patient at 0.25 mg co-treated with gemfibrozil and itraconazole; assay type: ADME, organism-based; conditions: in vivo
Homo sapiens [13] = organism: Homo sapiens; experiment: Ratio of AUC in human patient at 0.25 mg to AUC in human patient at 0.25 mg co-treated with gemfibrozil on various time intervals; assay type: ADME, organism-based; conditions: in vivo
Homo sapiens [14] = organism: Homo sapiens; experiment: Ratio of AUC in variable SLCO1B1 genotype human patient at 0.25 mg to AUC in variable SLCO1B1 genotype human patient at 0.25 mg co-treated with gemfibrozil; assay type: ADME, organism-based; conditions: in vivo
Homo sapiens [15] = organism: Homo sapiens; experiment: Ratio of AUC in human patient at 0.25 mg to AUC in human patient at 0.25 mg co-treated with telithromycin; assay type: ADME, organism-based; conditions: in vivo
Homo sapiens [16] = organism: Homo sapiens; experiment: Ratio of AUC in human patient at 0.25 mg to AUC in human patient at 0.25 mg co-treated with trimethoprim; assay type: ADME, organism-based; conditions: in vivo
Homo sapiens [17] = organism: Homo sapiens; experiment: Ratio of AUC in human patient at 0.25 mg to AUC in human patient at 0.25 mg co-treated with cyclosporine; assay type: ADME, organism-based; conditions: in vivo
Homo sapiens [18] = organism: Homo sapiens; experiment: Drug metabolism in variable SLCO1B1 genotype containing human patient assessed as fold change in metabolite M2/M1 AUC ratio at 0.25 mg co-treated with gemfibrozil relative to gemfibrozil non-treated patient; assay type: ADME, organism-based; conditions: in vivo
Homo sapiens [19] = organism: Homo sapiens; experiment: Drug metabolism in human patient assessed as fold change in metabolite M2/M1 AUC ratio at 0.25 mg co-treated with telithromycin relative to telithromycin non-treated patient; assay type: ADME, organism-based; conditions: in vivo
[20] = Drug metabolism in human hepatocytes assessed as 2-despiperidyl-2-amino repaglinide formation by LC-MS/MS method; assay type: ADME, cell-based, Hepatocyte
[21] = Drug metabolism in human hepatic S9 fraction assessed as 2-despiperidyl-2-amino repaglinide formation by LC-MS/MS method; assay type: ADME, Liver
Liver microsome [22] = experiment: Unbound intrinsic clearance in human liver microsomes assessed as 2-despiperidyl-2-amino repaglinide formation measured per mg of protein at 0.5 to 150 uM by LC-MS/MS method; assay type: ADME
Summary of the method: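 Pooled HLM, 0.3 mg/ml, in 0.1 M phosphate pH 7.4 with 10 mM MgCl2 and NADPH regenerating system. Repaglinide at 8 levels, 0.5-150 μM; 37°C, 10 min. Metabolites by LC-MS/MS against authentic standards; fu_inc 0.85. Duplicates on three occasions.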

Cytochrome P450 3A5 = Cytochrome P450 3A5 (Homo sapiens, UniProt P20815); experiment: Unbound intrinsic clearance in human recombinant CYP3A5 expressed in insect cells assessed as enzyme-mediated 2-despiperidyl-2-amino repaglinide formation per nanomole of protein at 0.5 to 150 uM by LC-MS/MS method; assay type: ADME
[23] = Drug metabolism in human hepatocytes assessed as glucuronide formation by LC-MS/MS method; assay type: ADME, cell-based, Hepatocyte
Liver microsome [24] = experiment: Drug metabolism in human liver microsomes assessed as glucuronide formation by LC-MS/MS method; assay type: ADME
Liver microsome [25] = experiment: Unbound intrinsic clearance in human liver microsomes assessed as glucuronide formation measured per mg of protein at 0.5 to 150 uM by LC-MS/MS method; assay type: ADME
Cytochrome P450 2C8 [26] = target: T1, Cytochrome P450 2C8; experiment: Unbound intrinsic clearance in human recombinant CYP2C8 expressed in insect cells assessed as enzyme-mediated 2-despiperidyl-2-amino repaglinide formation per nanomole of protein at 0.5 to 150 uM by LC-MS/MS method; assay type: ADME
[27] = Drug metabolism in human hepatocytes assessed as 2-despiperidyl-2-(5-carboxypentylamine) repaglinide formation by LC-MS/MS method; assay type: ADME, cell-based, Hepatocyte
Liver microsome [28] = experiment: Drug metabolism in human liver microsomes assessed as 2-despiperidyl-2-(5-carboxypentylamine) repaglinide formation by LC-MS/MS method; assay type: ADME
[29] = Drug metabolism in human hepatic S9 fraction assessed as 2-despiperidyl-2-(5-carboxypentylamine) repaglinide formation by LC-MS/MS method; assay type: ADME, Liver
[30] = Unbound intrinsic clearance in human hepatic S9 fraction assessed as 2-despiperidyl-2-(5-carboxypentylamine) repaglinide formation measured per mg of protein at 0.5 to 150 uM by LC-MS/MS method; assay type: ADME, tissue-based, Liver; conditions: s9, 150 µM
Hepatocyte [31] = experiment: Drug metabolism in human hepatocytes assessed as 3'-hydroxy repaglinide formation measured per 10^6 cells at 0.5 to 150 uM by LC-MS/MS method; assay type: ADME, cell-based

Sequence of Cytochrome P450 3A4 (P08684 whole entry): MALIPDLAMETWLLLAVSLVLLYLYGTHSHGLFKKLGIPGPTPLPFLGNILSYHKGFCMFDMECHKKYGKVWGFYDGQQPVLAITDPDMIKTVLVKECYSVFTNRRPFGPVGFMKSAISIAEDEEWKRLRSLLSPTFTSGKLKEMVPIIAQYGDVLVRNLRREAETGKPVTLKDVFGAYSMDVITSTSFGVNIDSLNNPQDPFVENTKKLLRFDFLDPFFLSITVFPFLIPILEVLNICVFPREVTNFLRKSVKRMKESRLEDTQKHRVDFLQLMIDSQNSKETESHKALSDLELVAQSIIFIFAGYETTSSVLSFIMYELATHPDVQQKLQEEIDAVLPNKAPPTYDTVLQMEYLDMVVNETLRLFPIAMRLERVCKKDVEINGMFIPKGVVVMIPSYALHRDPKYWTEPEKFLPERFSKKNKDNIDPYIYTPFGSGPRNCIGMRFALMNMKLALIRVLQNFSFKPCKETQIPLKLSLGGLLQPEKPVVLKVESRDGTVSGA
Sequence of Cytochrome P450 3A5 (P20815 whole entry): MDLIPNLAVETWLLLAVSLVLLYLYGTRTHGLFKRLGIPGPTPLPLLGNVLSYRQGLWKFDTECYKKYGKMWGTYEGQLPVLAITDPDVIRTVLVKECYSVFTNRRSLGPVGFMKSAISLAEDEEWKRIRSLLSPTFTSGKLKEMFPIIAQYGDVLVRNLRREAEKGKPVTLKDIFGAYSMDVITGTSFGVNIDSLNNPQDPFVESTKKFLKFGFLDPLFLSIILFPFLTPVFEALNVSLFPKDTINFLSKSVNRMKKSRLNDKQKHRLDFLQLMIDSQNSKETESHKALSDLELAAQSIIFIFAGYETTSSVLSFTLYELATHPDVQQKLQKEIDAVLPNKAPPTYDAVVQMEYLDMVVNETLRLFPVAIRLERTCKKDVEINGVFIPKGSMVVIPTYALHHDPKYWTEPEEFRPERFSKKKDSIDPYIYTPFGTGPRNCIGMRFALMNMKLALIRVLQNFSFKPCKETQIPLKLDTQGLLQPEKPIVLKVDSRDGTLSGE

CCOc1cc(CC(=O)N[C@@H](CC(C)C)c2ccccc2N2CCCCC2)ccc1C(=O)O [REPAGLINIDE]
Km [1]: 13 µM | Km (Liver microsome [2]): 9 µM | CL free [3]: 2.7 µL/min/mg | Vmax (Hepatocyte [4]): 5.7 pmol/min/10^6cells | Vmax (Hepatocyte [5]): 23 pmol/min/10^6cells | Vmax (Liver microsome [6]): 170 pmol/min/mg | Vmax [7]: 24 pmol/min/mg | Fm (Cytochrome P450 2C8 [8]): 0.49 | Fm (Cytochrome P450 3A4): 0.41 | Fm [9]: 0.02 | fold change (FC) (Homo sapiens [10]): 0.94 | Ratio (Homo sapiens [11]): 1.4 | Ratio (Homo sapiens [12]): 19 | Ratio (Homo sapiens [13]): 5 | Ratio (Homo sapiens [14]): 7.3 | Ratio (Homo sapiens [15]): 1.8 | Ratio (Homo sapiens [16]): 1.6 | Ratio (Homo sapiens [17]): 2.4 | fold change (FC) (Homo sapiens [18]): 0.38 | fold change (FC) (Homo sapiens [19]): 3.9 | Km [20]: 58 µM | Km [21]: 58 µM | CL free (Liver microsome [22]): 4.1 µL/min/mg | CL free (Cytochrome P450 3A5): 1.4 µL/min/nmol | Km [23]: 53 µM | Km (Liver microsome [24]): 37 µM | CL free (Liver microsome [25]): 5.6 µL/min/mg | CL free (Cytochrome P450 2C8 [26]): 3.7 µL/min/nmol | Km [27]: 28 µM | Km (Liver microsome [28]): 24 µM | Km [29]: 47 µM | CL free [30]: 3.7 µL/min/mg | Vmax (Hepatocyte [31]): 28 pmol/min/10^6cells

Reference: ChEMBL document CHEMBL3525906, “A comprehensive assessment of repaglinide metabolic pathways: impact of choice of in vitro system and relative enzyme contribution to in vitro clearance” (Drug Metab Dispos, 2012)
